Activity calls are given as the source filed them. The rule behind the calls is not given here.
Assays:
Candida albicans [1] = experiment: Antimicrobial activity against Candida albicans ATCC 90028 by NCCLS method; format: functional, organism-based
Method in brief: (§1)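 Samples serially diluted in 20% DMSO/saline, tested in duplicate. Inocula set by OD630: C. albicans RPMI pH 4.5, 1·10^4 CFU/mL; C. neoformans Sabouraud dextrose, 1·10^5; MRSA cation-adjusted Mueller-Hinton pH 7.3, 5·10^5; M. intracellulare 7H9/OADC + 5% Alamar Blue pH 7.3, 2·10^6; A. fumigatus RPMI pH 7.3 + 5% Alamar Blue, 3·10^4.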

Cryptococcus neoformans [2] = experiment: Antimicrobial activity against Cryptococcus neoformans ATCC 90113 by NCCLS method; format: functional, organism-based; method in brief: as §1
Staphylococcus aureus [3] = experiment: Antimicrobial activity against methicillin-resistant Staphylococcus aureus ATCC 43300 by NCCLS method; format: functional, organism-based; method in brief: as §1
[4] = system: Mycobacterium intracellulare; experiment: Antimicrobial activity against Mycobacterium intracellular ATCC 23068 by alamar blue assay; format: functional, organism-based
Method in brief: as §1, with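 “3·10^4. Read at 630 nm or 544ex/590em before and after incubation.” for “3·10^4.”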

Aspergillus fumigatus [5] = experiment: Antimicrobial activity against Aspergillus fumigatus ATCC 90906 by alamar blue assay; format: functional, organism-based; method in brief: as §1
Candida albicans [6] = experiment: Antimicrobial activity against Candida albicans ATCC 90028 by NCCLS method in presence of 5% human serum; format: functional, organism-based
Cryptococcus neoformans [7] = experiment: Antimicrobial activity against Cryptococcus neoformans ATCC 90113 by NCCLS method in presence of 5% human serum; format: functional, organism-based
Staphylococcus aureus [8] = experiment: Antimicrobial activity against methicillin-resistant Staphylococcus aureus ATCC 43300 by NCCLS method in presence of 5% human serum; format: functional, organism-based
[9] = system: Mycobacterium intracellulare; experiment: Antimicrobial activity against Mycobacterium intracellular ATCC 23068 by alamar blue assay in presence of 5% human serum; format: functional, organism-based
Aspergillus fumigatus [10] = experiment: Antimicrobial activity against Aspergillus fumigatus ATCC 90906 by alamar blue assay in presence of 5% human serum; format: functional, organism-based
Plasmodium berghei [11] = experiment: Antimalarial activity as elimination of parasitaemia at day 28 against Plasmodium berghei NK65 infected Swiss Webster mice (Mus musculus) at 1 mg/kg/day intraperitoneal dose for 3 days; format: functional, organism-based
Method in brief: (§2)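 Peters 4-day suppressive test: male Swiss Webster mice (18–20 g) inoculated ip with 2·10^7 P. berghei NK-65 parasitized red cells. Compound in DMSO:PEG:water (1:3:6) given ip ~2 h post-infection, then once daily for 3 days (days 0–2). 5 mice/group; vehicle-treated control. Giemsa-stained tail blood smears read to day 28. % suppression = 100 − (treated/untreated parasitemia × 100). Cure = no parasitemia until day 28. Mice observed after each dose for signs of toxicity.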

Plasmodium berghei [12] = experiment: Antimalarial activity as elimination of parasitaemia at day 28 against Plasmodium berghei NK65 infected Swiss Webster mice (Mus musculus) at 2 mg/kg/day intraperitoneal dose for 3 days; format: functional, organism-based; method in brief: as §2
Plasmodium berghei [13] = experiment: Antimalarial activity as reduced parasitaemia against Plasmodium berghei NK65 infected Swiss Webster mice (Mus musculus); format: functional
Plasmodium berghei [14] = experiment: Antimalarial activity as reduced parasitaemia at day 3 against Plasmodium berghei NK65 infected Swiss Webster mice (Mus musculus) at 1 mg/kg/day intraperitoneal dose for 3 days; format: functional; parameters: scale not given: the % may be the effect or the level left; method in brief: as §2
Plasmodium berghei [15] = experiment: Antimalarial activity as reduced parasitaemia at day 3 against Plasmodium berghei NK65 infected Swiss Webster mice (Mus musculus) at 2 mg/kg/day intraperitoneal dose for 3 days; format: functional; parameters: scale not given: the % may be the effect or the level left; method in brief: as §2
Mus musculus = experiment: Toxicity in Swiss Webster mouse at 1 mg/kg, ip administered once daily for 3 days; format: organism-based; parameters: dose 1 mg/kg, route intraperitoneal; conditions: in vivo, 72 h; method in brief: as §2
Leishmania donovani = experiment: Antileishmanial activity against Leishmania donovani promastigotes after 48 hrs by alamar blue assay; format: functional, organism-based
SK-MEL = experiment: Cytotoxicity against human SK-MEL cells after 48 hrs by neutral red assay; format: functional, cell-based
Method in brief: (§3)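 Cells seeded at 25,000/well, incubated 24 h, then exposed to samples for 48 h. Viable cells measured by Neutral Red uptake. IC50 from logarithmic plots of growth inhibition vs concentration. Doxorubicin positive control, DMSO vehicle control.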

KB = experiment: Cytotoxicity against human KB cells after 48 hrs by neutral red assay; format: functional, cell-based; method in brief: as §3
BT-549 = experiment: Cytotoxicity against human BT549 cells after 48 hrs by neutral red assay; format: functional, cell-based; conditions: BT-549, 48 h; method in brief: as §3
Vero [16] = experiment: Cytotoxicity against african green monkey Vero cells after 48 hrs by neutral red assay; format: cell-based, Chlorocebus sabaeus; conditions: vero; method in brief: as §3
LLC-PK1 = experiment: Cytotoxicity against pig LLC-PK1 cells after 48 hrs by neutral red assay; format: cell-based, Sus scrofa; conditions: llc-pk1; method in brief: as §3
[17] = Toxicity in RBC assessed as hemolysis; format: cell-based; conditions: Erythrocyte
Plasmodium falciparum [18] = experiment: Antimalarial activity after 72 hrs against […] Plasmodium falciparum D6 by pLDH activity; format: functional, organism-based; conditions: D6, 72 h
Method in brief: (§4)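 P. falciparum-infected red cells (2% parasitemia, 2% hematocrit) in RPMI-1640 with 10% human serum and 60 μg/mL amikacin, exposed to serial sample concentrations. Gassed with 90% N2/5% O2/5% CO2, incubated 37 °C for 72 h. Parasite LDH activity read colorimetrically with Malstat reagent.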

Vero [19] = experiment: Cytotoxicity against african green monkey Vero cells; format: cell-based; conditions: Chlorocebus sabaeus; method in brief: as §3
Plasmodium falciparum [20] = experiment: Antimalarial activity after 72 hrs against chloroquine-resistant Plasmodium falciparum W2 by pLDH activity; format: functional, organism-based; conditions: W2, 72 h; method in brief: as §4
Plasmodium berghei [21] = experiment: Antimalarial activity as reduced parasitaemia at day 10 against Plasmodium berghei NK65 infected Swiss Webster mice (Mus musculus) at 1 mg/kg/day intraperitoneal dose for 3 days; format: functional; parameters: scale not given: the % may be the effect or the level left; method in brief: as §2
Plasmodium berghei [22] = experiment: Antimalarial activity as reduced parasitaemia at day 17 against Plasmodium berghei NK65 infected Swiss Webster mice (Mus musculus) at 1 mg/kg/day intraperitoneal dose for 3 days; format: functional, organism-based; method in brief: as §2
Plasmodium berghei [23] = experiment: Antimalarial activity as reduced parasitaemia at day 17 against Plasmodium berghei NK65 infected Swiss Webster mice (Mus musculus) at 2 mg/kg/day intraperitoneal dose for 3 days; format: functional, organism-based; method in brief: as §2
Cryptococcus neoformans [24] = experiment: Antimicrobial activity against Cryptococcus neoformans ATCC 90113 infected in mouse assessed as […] elimination from brain tissue at 0.0625 mg/kg/day, ip for 5 days; format: functional; conditions: route intraperitoneal
Plasmodium berghei [25] = experiment: Antimalarial activity as reduced parasitaemia at day 17 against Plasmodium berghei NK65 infected Swiss Webster mice (Mus musculus) at 10 mg/kg/day intraperitoneal dose for 3 days; format: functional; parameters: scale not given: the % may be the effect or the level left; method in brief: as §2
Plasmodium berghei [26] = experiment: Antimalarial activity as elimination of parasitaemia at day 28 against Plasmodium berghei NK65 infected Swiss Webster mice (Mus musculus) at 10 mg/kg/day intraperitoneal dose for 3 days; format: functional, organism-based; method in brief: as §2
Plasmodium berghei [27] = experiment: Antimalarial activity as reduced parasitaemia at day 10 against Plasmodium berghei NK65 infected Swiss Webster mice (Mus musculus) at 10 mg/kg/day intraperitoneal dose for 3 days; format: functional; parameters: scale not given: the % may be the effect or the level left; method in brief: as §2

C[C@@H]1N[C@H](CCCCCCCCCCc2cc(CCCCCCCCCC[C@@H]3CC[C@H](O)[C@@H](C)N3)c3[n+](c2)CCC3)CC[C@H]1O.[Cl-] [PROSOPILOSIDINE]
MFC (Candida albicans [1]): inactive | MIC (Candida albicans [1]): inactive | IC50 (Candida albicans [1]; Candida albicans, ATCC 90028, read-out: IC50): 15 µg/mL | IC50 (Cryptococcus neoformans [2]): 0.4 µg/mL | MIC (Cryptococcus neoformans [2]): 0.63 µg/mL | IC50 (Staphylococcus aureus [3]): 0.35 µg/mL | MBC (Staphylococcus aureus [3]): 5 µg/mL | MIC (Staphylococcus aureus [3]): 1.25 µg/mL | IC50 [4]: 0.9 µg/mL | MBC [4]: 20 µg/mL | MFC (Aspergillus fumigatus [5]): inactive | MIC (Aspergillus fumigatus [5]; Aspergillus fumigatus, ATCC 90906): 5 µg/mL | IC50 (Aspergillus fumigatus [5]; Aspergillus fumigatus, ATCC 90906, read-out: IC50): 3 µg/mL | Activity (Candida albicans [6]): Active | Activity (Cryptococcus neoformans [7]): Active | Activity (Staphylococcus aureus [8]): Active | Activity [9]: Active | Activity (Aspergillus fumigatus [10]): Active | Activity (Plasmodium berghei [11]): inactive | Activity (Plasmodium berghei [12]): inactive | ED50 (Plasmodium berghei [13]): 2 mg/kg | Activity (Plasmodium berghei [14]): 48% | Activity (Plasmodium berghei [15]): 48% | Activity (Mus musculus): Non-toxic | IC50 (Leishmania donovani): 0.7 µg/mL | IC90 (Leishmania donovani): 1.9 µg/mL | IC50 (SK-MEL): 4.5 µg/mL | IC50 (KB): 7.5 µg/mL | IC50 (BT-549): 8.75 µg/mL | IC50 (Vero [16]): Not Active | IC50 (LLC-PK1): Not Active | IC50 [17]: 16 µg/mL | IC50 (Plasmodium falciparum [18]): 0.039 µg/mL | IC50 (Vero [19]): > 23.8 µg/mL | IC50 (Plasmodium falciparum [20]): 0.095 µg/mL | Activity (Plasmodium berghei [21]): 40.5% | Activity (Plasmodium berghei [22]): inactive | Activity (Plasmodium berghei [23]): inactive | Activity (Cryptococcus neoformans [24]): 76%

CCO[C@H]1O[C@@H]2O[C@@]3(C)CC[C@H]4[C@H](C)CC[C@@H]([C@H]1C)[C@@]24OO3 [ARTEMOTIL]
Activity (Plasmodium berghei [25]): 100% | Activity (Plasmodium berghei [26]): Active | Activity (Plasmodium berghei [27]): 100%
